“Also recorded” adds a separate entry of the source. Where two headings read alike, the source gives them in different places. Peptide text beside a SMILES is read from it.
How the values were obtained:
smTas1R2/smTas1R3 = smTas1R2/smTas1R3 (Saimiri sciureus, UniProt A3QP08); assay: Ca2+ mobilization, wild type squirrel monkey sweet taste receptor; assay type: cell-based, squirrel monkey (Saimiri sciureus); details: HEK293E cells with Gα16-gust44
[1] = molecular target: hTas1R2:S40T/V66L/I67S/D142E+hTas1R3 (Homo sapiens, UniProt Q8TE23, D142E/I67S/S40T/V66L); assay: Ca2+ mobilization, mutated human receptor; assay type: cell-based; details: aspartame 10mM, neotame 1mM, sucralose 2 mM; compared with hTas1R2/hTas1R3
Chain of hTas1R2:S40T/V66L/I67S/D142E+hTas1R3 (Q8TE23 20-839 S40T/V66L/I67S/D142E, one chain of several): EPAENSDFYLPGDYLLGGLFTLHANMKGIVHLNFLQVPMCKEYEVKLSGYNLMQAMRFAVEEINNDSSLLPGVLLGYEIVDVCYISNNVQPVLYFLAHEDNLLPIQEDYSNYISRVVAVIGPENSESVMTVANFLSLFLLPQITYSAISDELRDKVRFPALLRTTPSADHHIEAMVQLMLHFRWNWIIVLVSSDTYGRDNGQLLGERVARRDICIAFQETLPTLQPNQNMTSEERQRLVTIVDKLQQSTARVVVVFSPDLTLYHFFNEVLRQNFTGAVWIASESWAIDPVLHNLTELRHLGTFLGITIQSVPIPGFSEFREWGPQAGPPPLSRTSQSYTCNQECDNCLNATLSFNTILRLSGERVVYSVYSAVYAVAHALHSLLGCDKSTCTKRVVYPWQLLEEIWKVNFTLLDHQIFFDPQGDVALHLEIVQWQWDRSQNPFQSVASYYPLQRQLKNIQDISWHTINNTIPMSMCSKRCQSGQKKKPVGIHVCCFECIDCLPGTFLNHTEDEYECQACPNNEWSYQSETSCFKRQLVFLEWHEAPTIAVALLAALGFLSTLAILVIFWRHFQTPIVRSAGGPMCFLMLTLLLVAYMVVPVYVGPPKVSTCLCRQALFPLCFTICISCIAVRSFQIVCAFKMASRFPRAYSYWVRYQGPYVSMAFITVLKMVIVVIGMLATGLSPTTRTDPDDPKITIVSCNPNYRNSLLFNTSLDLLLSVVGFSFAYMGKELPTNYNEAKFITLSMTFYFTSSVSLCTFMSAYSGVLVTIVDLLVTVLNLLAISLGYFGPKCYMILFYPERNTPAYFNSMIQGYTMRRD
Method in brief: (§1)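 HEK293E cells grown at 37°C in Opti-MEM with 5% FBS and seeded at 50,000/well. Cells co-lipofected with Tas1R plasmids and Gα16-gust44 (0.06 μg each per well); medium changed at 20 h, assayed 24 h later. Cells loaded 1 h with Fluo-4 AM in HEPES-buffered HBSS. Tastant added at 30 s; fluorescence (ex 488/em 525 nm) read every 2 s for 150 s more. ΔF/F normalised to human receptor maximal sucralose response; mean ± SEM, three independent experiments.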

[2] = molecular target: T1, hTas1R2:S40T/I67S/D142E+hTas1R3 (Homo sapiens, UniProt Q8TE23, D142E/I67S/S40T); assay: Ca2+ mobilization, mutated human receptor; assay type: cell-based; details: for calcium response to sweetener: aspartame 10mM, neotame 1mM, sucralose 2 mM, compared with hTas1R2/hTas1R3; for response in dose-response experiment: versus hTas1R2+hTas1R3
T1 sequence (Q8TE23 20-839 S40T/I67S/D142E): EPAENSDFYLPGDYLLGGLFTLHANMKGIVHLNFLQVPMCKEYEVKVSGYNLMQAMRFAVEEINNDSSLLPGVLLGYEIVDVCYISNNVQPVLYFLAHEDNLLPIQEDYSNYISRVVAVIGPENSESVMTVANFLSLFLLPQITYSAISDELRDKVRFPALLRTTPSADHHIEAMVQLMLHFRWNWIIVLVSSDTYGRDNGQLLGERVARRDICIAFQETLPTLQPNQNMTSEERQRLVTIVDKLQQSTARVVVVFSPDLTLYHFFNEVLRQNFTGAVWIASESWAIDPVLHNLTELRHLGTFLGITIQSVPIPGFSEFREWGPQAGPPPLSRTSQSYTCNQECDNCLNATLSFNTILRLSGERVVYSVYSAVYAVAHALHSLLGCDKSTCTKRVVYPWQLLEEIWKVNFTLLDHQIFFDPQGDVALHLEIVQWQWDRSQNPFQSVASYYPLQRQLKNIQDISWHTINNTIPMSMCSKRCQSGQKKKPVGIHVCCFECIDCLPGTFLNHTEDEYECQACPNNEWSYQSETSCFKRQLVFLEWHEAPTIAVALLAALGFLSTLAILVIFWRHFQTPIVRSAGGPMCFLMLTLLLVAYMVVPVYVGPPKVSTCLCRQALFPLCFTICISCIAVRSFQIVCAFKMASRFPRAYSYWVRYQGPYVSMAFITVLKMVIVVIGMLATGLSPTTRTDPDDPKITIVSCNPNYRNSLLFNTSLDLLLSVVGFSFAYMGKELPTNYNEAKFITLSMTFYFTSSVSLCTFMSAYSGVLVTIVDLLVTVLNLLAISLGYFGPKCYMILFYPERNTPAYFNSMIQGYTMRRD
T1 sequence (Q7RTX0 21-852 partner): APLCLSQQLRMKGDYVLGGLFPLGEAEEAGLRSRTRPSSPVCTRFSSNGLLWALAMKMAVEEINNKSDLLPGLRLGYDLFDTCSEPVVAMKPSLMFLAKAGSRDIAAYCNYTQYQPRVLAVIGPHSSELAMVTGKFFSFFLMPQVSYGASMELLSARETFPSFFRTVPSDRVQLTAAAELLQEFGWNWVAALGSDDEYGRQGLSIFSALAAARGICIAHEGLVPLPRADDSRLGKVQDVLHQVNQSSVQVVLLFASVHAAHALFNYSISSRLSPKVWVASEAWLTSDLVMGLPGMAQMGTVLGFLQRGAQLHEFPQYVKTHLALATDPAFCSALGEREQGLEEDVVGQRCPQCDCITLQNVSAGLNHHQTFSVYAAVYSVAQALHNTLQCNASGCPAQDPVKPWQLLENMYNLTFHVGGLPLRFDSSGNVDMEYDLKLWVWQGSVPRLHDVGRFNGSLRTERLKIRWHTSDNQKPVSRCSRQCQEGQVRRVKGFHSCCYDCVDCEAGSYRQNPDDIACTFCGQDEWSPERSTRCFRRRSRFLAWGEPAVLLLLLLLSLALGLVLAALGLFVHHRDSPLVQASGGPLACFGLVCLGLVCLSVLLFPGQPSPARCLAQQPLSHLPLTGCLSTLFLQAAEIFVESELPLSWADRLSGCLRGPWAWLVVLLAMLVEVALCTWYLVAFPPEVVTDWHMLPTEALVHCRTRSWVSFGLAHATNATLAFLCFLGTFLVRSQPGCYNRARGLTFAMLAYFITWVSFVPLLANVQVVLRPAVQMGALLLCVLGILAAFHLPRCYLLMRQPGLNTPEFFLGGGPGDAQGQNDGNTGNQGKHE

hTas1R2:I67S+hTas1R3 = hTas1R2:I67S+hTas1R3 (Homo sapiens, UniProt Q8TE23, I67S); assay: Ca2+ mobilization, mutated human receptor; assay type: cell-based; details: aspartame 10mM, neotame 1mM, sucralose 2 mM; compared with hTas1R2/hTas1R3
Chain of hTas1R2:I67S+hTas1R3 (Q8TE23 20-839 I67S, one chain of several): as the sequence (Q8TE23 20-839 S40T/V66L/I67S/D142E, one chain of several) above, with T21S, L47V, E123D counted along it
Method in brief: as §1

hTas1R2:D142E+hTas1R3 = hTas1R2:D142E+hTas1R3 (Homo sapiens, UniProt Q8TE23, D142E); assay: Ca2+ mobilization, mutated human receptor; assay type: cell-based; details: aspartame 10mM, neotame 1mM, sucralose 2 mM; compared with hTas1R2/hTas1R3
Chain of hTas1R2:D142E+hTas1R3 (Q8TE23 20-839 D142E, one chain of several): as the sequence (Q8TE23 20-839 S40T/V66L/I67S/D142E, one chain of several) above, with T21S, L47V, S48I counted along it
Method in brief: as §1

[3] = molecular target: smTas1R2:T40S/L66V/S67I/E142D+smTas1R3 (Saimiri sciureus, UniProt A3QP08, E142D/L66V/S67I/T40S); assay: Ca2+ mobilization, mutated squirrel monkey receptor; assay type: cell-based, squirrel monkey (Saimiri sciureus); details: aspartame 10mM, neotame 1mM, sucralose 2 mM; compared with smTas1R2/smTas1R3
Chain of smTas1R2:T40S/L66V/S67I/E142D+smTas1R3 (A3QP08 20-834 T40S/L66V/S67I/E142D): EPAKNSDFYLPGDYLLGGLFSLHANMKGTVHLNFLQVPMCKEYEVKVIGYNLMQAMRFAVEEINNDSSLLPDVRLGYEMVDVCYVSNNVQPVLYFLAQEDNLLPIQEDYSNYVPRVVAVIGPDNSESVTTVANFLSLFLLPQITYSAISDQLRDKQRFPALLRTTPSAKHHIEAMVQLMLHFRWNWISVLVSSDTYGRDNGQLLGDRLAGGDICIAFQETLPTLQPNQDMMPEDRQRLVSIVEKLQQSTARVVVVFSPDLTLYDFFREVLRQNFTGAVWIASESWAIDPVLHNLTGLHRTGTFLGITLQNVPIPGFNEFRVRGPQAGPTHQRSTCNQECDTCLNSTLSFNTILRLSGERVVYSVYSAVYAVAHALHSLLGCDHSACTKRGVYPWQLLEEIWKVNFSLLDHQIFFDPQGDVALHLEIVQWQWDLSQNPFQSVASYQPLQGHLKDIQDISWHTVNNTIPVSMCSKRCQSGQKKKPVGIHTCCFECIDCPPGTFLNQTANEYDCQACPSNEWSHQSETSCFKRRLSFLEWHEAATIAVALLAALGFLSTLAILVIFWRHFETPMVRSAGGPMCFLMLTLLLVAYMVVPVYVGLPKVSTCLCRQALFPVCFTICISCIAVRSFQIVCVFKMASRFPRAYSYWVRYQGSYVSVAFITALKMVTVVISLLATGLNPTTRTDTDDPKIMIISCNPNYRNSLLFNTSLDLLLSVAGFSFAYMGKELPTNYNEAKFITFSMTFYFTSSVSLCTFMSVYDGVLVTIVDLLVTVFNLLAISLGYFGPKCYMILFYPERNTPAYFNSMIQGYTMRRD

[4] = molecular target: smTas1R2:T40S/S67I/E142D+smTas1R3 (Saimiri sciureus, UniProt A3QP08, E142D/S67I/T40S); assay: as above; assay type: cell-based, squirrel monkey (Saimiri sciureus); details: for calcium response to sweetener: aspartame 10mM, neotame 1mM, sucralose 2 mM, compared with smTas1R2/smTas1R3; for response in dose-response experiment: versus smTas1R2+smTas1R3; for Bottom (B) of sigmoid dose-response fit / Top (T) of sigmoid dose-response fit: ΔF/F normalized to maximum response of hTas1R2/hTas1R3 to neotame
Chain of smTas1R2:T40S/S67I/E142D+smTas1R3 (A3QP08 20-834 T40S/S67I/E142D): as the sequence (A3QP08 20-834 T40S/L66V/S67I/E142D) above, with V47L counted along it

[5] = molecular target: smTas1R2:T40S/S67I+smTas1R3 (Saimiri sciureus, UniProt A3QP08, S67I/T40S); assay: as above; assay type: cell-based, squirrel monkey (Saimiri sciureus); details: aspartame 10mM, neotame 1mM, sucralose 2 mM
Chain of smTas1R2:T40S/S67I+smTas1R3 (A3QP08 20-834 T40S/S67I): as the sequence (A3QP08 20-834 T40S/L66V/S67I/E142D) above, with V47L, D123E counted along it

[6] = molecular target: smTas1R2:S67I/E142D+smTas1R3 (Saimiri sciureus, UniProt A3QP08, E142D/S67I); assay: as above; assay type: cell-based, squirrel monkey (Saimiri sciureus); details: for response in dose-response experiment: versus smTas1R2+smTas1R3; for Bottom (B) of sigmoid dose-response fit / Top (T) of sigmoid dose-response fit: ΔF/F normalized to maximum response of hTas1R2/hTas1R3 to neotame
Chain of smTas1R2:S67I/E142D+smTas1R3 (A3QP08 20-834 S67I/E142D): as the sequence (A3QP08 20-834 T40S/L66V/S67I/E142D) above, with S21T, V47L counted along it

[7] = cited from earlier work
[8] = HEK293E cells with Gα16-gust44, dose-response, calcium mobilization
[9] = ΔF/F normalized to maximum response of hTas1R2/hTas1R3 to neotame

Chain of smTas1R2/smTas1R3 (A3QP08 20-834): as the sequence (A3QP08 20-834 T40S/L66V/S67I/E142D) above, with S21T, V47L, I48S, D123E counted along it

Compound	response in dose-response experiment (smTas1R2/smTas1R3)	calcium response to sweetener [1]	calcium response to sweetener [2]	response in dose-response experiment ([2]; dose-response)	calcium response to sweetener (hTas1R2:I67S+hTas1R3)	calcium response to sweetener (hTas1R2:D142E+hTas1R3)	calcium response to sweetener [3]	calcium response to sweetener [4]	response in dose-response experiment ([4]; dose-response)	Bottom (B) of sigmoid dose-response fit [4]	Top (T) of sigmoid dose-response fit [4]	calcium response to sweetener [5]	response in dose-response experiment ([6]; dose-response)	Bottom (B) of sigmoid dose-response fit [6]	Top (T) of sigmoid dose-response fit [6]	also measured
COC(=O)[C@H](Cc1ccccc1)NC(=O)[C@@H](N)CC(=O)O [aspartame, L-α-aspartly-L-phenylalanine methyl ester] (H-Asp-Phe-OMe)	no response	greatly impaired	greatly impaired responsiveness	no responses	mild phenotype	almost abolished; also recorded: abolishes the activity	significant responses	significant responses	good response	−2.882	32.61	no response	good response	−0.6682	26.17	EC50 [4]: 1200 µM; EC50 [6]: 5600 µM; sweet potency relative to sucrose ([7]; ref Meguro et al., 2000): 200 times
COC(=O)[C@H](Cc1ccccc1)NC(=O)[C@H](CC(=O)O)NCCC(C)(C)C [neotame]	no response	greatly impaired	greatly impaired responsiveness; also recorded: almost completely abolished	weaker responses	slightly reduced response	significantly decreased	significant responses	significant responses	good responses	−4.671	51.73	no response	good responses	−5.754	56.59	EC50 [2, 8]: 12000 µM; Bottom (B) of sigmoid dose-response fit [2, 9]: −1.486; Top (T) of sigmoid dose-response fit [2, 9]: 39.87; EC50 [4, 8]: 280 µM; EC50 [6, 8]: 1000 µM; sweetness relative to aspartame ([7]; ref Garbow et al., 2001): about 40 times

Reference: article PMC3149845 (The Journal of neuroscience : the official journal of the …, 2011)
